Assay results gathered from unrelated publications.
Compare with care: the assays were run in different laboratories.
CA12: Carbonic anhydrase 12 (CA12, Homo sapiens, UniProt O43570)
SLC6A3: Sodium-dependent dopamine transporter (SLC6A3, Homo sapiens, UniProt Q01959)

| Compound | target | test | conditions | Ki |
| --- | --- | --- | --- | --- |
| Cc1cc(=O)oc2cc(OCCCC[Se]C#N)ccc12 | CA12 | enzyme activity, inhibitor, stopped-flow | – | 51.6 nM |
| CCCCC1CNC2CCc3ccc(OC)cc3C12 (racemic) | SLC6A3 | ligand displacement, radioligand | – | > 10000 nM |
| COC(=O)[C@H]1[C@@H](c2ccc(Cl)cc2)C[C@@H]2CC[C@H]1N2CCCCCCCCCc1c2ccccc2cc2ccccc12 | SLC6A3 | ligand displacement, radioligand | pH 7.4 | 24 nM |
| CCOP1(=O)CC=Cc2cc(N)ccc2O1 (stereo not drawn) | CA12 | enzyme activity, inhibitor, stopped-flow | – | 16.6 nM |
| COC(=O)[C@H]1[C@@H](c2ccc(Cl)c(Cl)c2)C[C@@H]2CC[C@H]1N2CCCOCc1ccc2cc3ccccc3cc2c1 | SLC6A3 | ligand displacement, radioligand | pH 7.4, cell membranes | 204 nM |
| COc1ccc(NC(=O)Nc2ccc3c(c2)C=CCP(=O)(O)O3)cc1 | CA12 | enzyme activity, inhibitor, stopped-flow | – | > 10000 nM |
| Cc1c(Cl)c(=O)oc2cc(OCCCC[Se]C#N)ccc12 | CA12 | enzyme activity, inhibitor, stopped-flow | – | 71.6 nM |
| O=C(Nc1ccc2c(c1)C=CCP(=O)(O)O2)c1ccc(I)cc1 | CA12 | enzyme activity, inhibitor, stopped-flow | – | 57.5 nM |
| COc1cc2c(cc1OC)CN(CCc1ccc(NC(=O)c3cccc4c(=O)c5cccc(OC)c5[nH]c34)cc1)CC2 | D(3) dopamine receptor (DRD3, Homo sapiens, UniProt P35462) | cell-free assay | – | 77 nM |
